The list is not random: actives were taken first. Their share in the collection is about 3.7%.
KCNK9 inh: human KCNK9 channel inhibition; AID 488922; Q9NPC2; actives 1.2% (n = 310,000); B-score at 10 µM; HEK293 KCNK9, FluxOR thallium flux fluorescence; active compounds read low;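 active = ratio B-score over 3 SD below the library mean, with starting fluorescence within 5 SD of its mean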;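 also: negative B-score means less thallium flux so channel inhibition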
Kir21 block: inhibitors of mouse Kir2.1 inward-rectifier potassium channel. P35561. HEK293-Kir2.1, FluxOR thallium flux fluorescence; active compounds read low. B-score at 10 µM. actives 0.85% (n = 310,000). AID 1672;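 active = fluorescence ratio B-score at or below minus 3 SD of library scores, with starting-brightness B-score within 2 SD, cut at about -4.2 in these data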;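 also: channel flux triggered by added potassium and thallium sulfate stimulus; B-score of peak minus minimum fluorescence over baseline after thallium stimulus; more negative B-score means stronger Kir2.1 block with less thallium influx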
KCNK3 block: human KCNK3 channel inhibition, primary screen | AID 602410 | actives 0.84% (n = 340,000) | CHO-KCNK3 thallium flux, FluxOR fluorescence; active compounds read low | O14649 | B-score at 10 µM;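 active = B-score under library mean minus 4 SD, starting fluorescence ratio at most library mean plus 5 SD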;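 also: more negative B-score means stronger inhibition of thallium flux through KCNK3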
hERG protect: hERG (human) protection from proarrhythmic block. Q12809. CHO-hERG, FluxOR thallium flux, dofetilide IC70 present. activation (rescue from dofetilide block), less the hit threshold, % at 10 µM. actives 0.51% (n = 310,000);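 active = activation above the mean of controls blocked by dofetilide plus 5 SD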;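 also: thallium influx through hERG after potassium depolarization seen as dye fluorescence rise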
Target sequence (Q12809 whole entry, looked up): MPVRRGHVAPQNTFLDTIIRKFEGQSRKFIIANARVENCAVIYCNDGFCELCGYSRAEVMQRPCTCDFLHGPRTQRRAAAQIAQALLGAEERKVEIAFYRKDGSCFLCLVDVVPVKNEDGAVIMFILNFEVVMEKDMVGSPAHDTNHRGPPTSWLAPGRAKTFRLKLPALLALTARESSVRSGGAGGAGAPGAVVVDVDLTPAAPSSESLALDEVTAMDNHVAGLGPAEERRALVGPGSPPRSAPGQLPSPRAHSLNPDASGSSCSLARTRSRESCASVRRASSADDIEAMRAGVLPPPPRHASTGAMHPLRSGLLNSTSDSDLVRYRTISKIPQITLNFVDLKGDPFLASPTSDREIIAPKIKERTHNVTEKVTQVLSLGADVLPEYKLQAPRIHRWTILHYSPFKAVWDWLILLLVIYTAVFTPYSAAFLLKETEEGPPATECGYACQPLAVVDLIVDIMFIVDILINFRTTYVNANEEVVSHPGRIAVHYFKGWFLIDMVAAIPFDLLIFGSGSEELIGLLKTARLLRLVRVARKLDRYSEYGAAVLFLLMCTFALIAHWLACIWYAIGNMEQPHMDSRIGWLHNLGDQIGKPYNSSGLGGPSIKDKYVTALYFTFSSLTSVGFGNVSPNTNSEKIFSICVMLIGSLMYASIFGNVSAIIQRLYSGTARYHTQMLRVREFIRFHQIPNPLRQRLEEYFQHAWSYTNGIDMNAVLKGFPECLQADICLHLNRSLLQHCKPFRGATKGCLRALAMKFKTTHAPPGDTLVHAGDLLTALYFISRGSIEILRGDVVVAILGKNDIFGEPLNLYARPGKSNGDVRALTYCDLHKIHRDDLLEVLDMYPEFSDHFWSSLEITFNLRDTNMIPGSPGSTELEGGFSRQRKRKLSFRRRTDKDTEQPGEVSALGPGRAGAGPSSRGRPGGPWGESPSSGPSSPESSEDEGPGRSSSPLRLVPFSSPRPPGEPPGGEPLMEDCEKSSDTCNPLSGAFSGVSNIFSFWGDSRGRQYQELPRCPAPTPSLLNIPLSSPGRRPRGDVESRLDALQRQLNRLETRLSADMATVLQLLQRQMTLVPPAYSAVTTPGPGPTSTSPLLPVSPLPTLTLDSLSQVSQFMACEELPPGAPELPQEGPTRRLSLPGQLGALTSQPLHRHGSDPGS
KCNQ1 pot: potentiates or activates the human KCNQ1 potassium channel; P51787; CHO-K1 KCNQ1, thallium flux FluxOR fluorescence; active compounds read high; B-score at 10 µM; actives 0.35% (n = 310,000); AID 2648;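 active = fluorescence ratio B-score, a plate-corrected score, at least three library SD, with initial intensity B-score within 5 SD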
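Assay system: stable KCNQ1 CHO-K1 line; medium: assay buffer, equal DMSO in all wells; timing: 90 min dye loading and 20 min compound exposure, both at room temperature; technique: kinetic FluxOR thallium fluorescence, 10-s 1-Hz baseline, 110-s post-stimulus read; read-out basis: B score of baseline-normalized fluorescence ratio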
KCNQ1 block: inhibitors of human KCNQ1 potassium channel. P51787. CHO-K1 KCNQ1, FluxOR thallium flux fluorescence; active compounds read high. AID 2642. B-score at 10 µM. actives 1.3% (n = 310,000);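 active = compounds whose thallium flux B-score, printed positive for inhibition, exceeds three library SD while starting fluorescence stays within three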;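 also: channel opened by potassium depolarization with thallium stimulus after 20 min compound exposure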
KCNK3 confirm: human KCNK3 channel inhibition, confirmation assay. CHO-KCNK3 thallium flux, FluxOR fluorescence; 0% buffer, 100% carvedilol maximal block. ratio percent of control, % at 10 µM. actives 99% (n = 2,400). shares compounds with KCNK3 block;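 active = ratio percent of control, averaged over triplicates, above buffer control mean plus 5 SD, cut at about 64% in these data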;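 also: ratio is the fluorescence rise from min to max over baseline after thallium stimulus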
KCNK3 noninduced: counter-screen for KCNK3 inhibitors: effect in non-induced cells; shares compounds with KCNK3 block; non-induced KCNK3 parental cells, FluxOR thallium flux; active compounds read low; thallium flux ratio (lower = more inhibition) at 10 µM; actives 40% (n = 2,400); AID 651747;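 active = thallium flux ratio, averaged over three wells, more than 5 SD below the buffer control mean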;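 also: host cells are CHO cells without KCNK3 induction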
Large screens that a line does not name were inactive (follow-up assays come after a bar, where shown).

CCOC(=O)c1sc2nc(C)nc(NCc3ccc(F)cc3)c2c1C	KCNK3 block -10.2 | KCNK3 confirm 116.3 | KCNK3 noninduced 0.153
CCCNC(=O)c1c(N)n(-c2cc(OC)cc(OC)c2)c2nc3ccccc3nc12	KCNK3 block -9.2 | KCNK3 confirm 125 | KCNK3 noninduced inactive
CCOC(=O)CSc1nc2ccccc2c(=O)n1CC1CCCC1	KCNK3 block -11.4 | KCNK3 confirm 116.0 | KCNK3 noninduced 0.146
CCc1noc(C)c1C(=O)N(CC(C)C)c1c(N)n(Cc2ccccc2)c(=O)[nH]c1=O	none (no result: KCNK9 inh, Kir21 block, hERG protect, KCNQ1 pot, KCNQ1 block)
O=C1NC(=O)N2CCSC2(Cc2ccccc2)N1 (stereo not given)	none (no result: KCNK9 inh, Kir21 block, hERG protect, KCNQ1 pot, KCNQ1 block)
CCOc1nc(CC(C)C)c2c(c1C#N)CC(C)(C)OC2	KCNK3 block -9 | KCNK3 confirm 111.0 | KCNK3 noninduced inactive
COc1ccc(OC)c(-c2csc(NC(=O)Cc3ccccc3)n2)c1	KCNK3 block -9.4 | KCNK3 confirm 125 | KCNK3 noninduced 0.15
O=C(NCCC(c1ccccc1)c1ccco1)c1cccs1 (stereo not given)	none
COc1ccc(-c2csc(/C(C#N)=C\c3ccc(O)c([N+](=O)[O-])c3)n2)cc1OC	KCNK3 block -10 | KCNK3 confirm 116 | KCNK3 noninduced 0.14
COc1ccc(OC)c(Nc2nc(-c3cccs3)cs2)c1	KCNK3 block -9.1 | KCNK3 confirm 90 | KCNK3 noninduced inactive
CC(C)C(CCNC(=O)CC(Cc1ccccc1)c1ccco1)c1ccco1 (stereo not given)	KCNK3 block -9.4 | KCNK3 confirm 120 | KCNK3 noninduced 0.15
Oc1c(Cl)cc(Cl)cc1/C=N/Nc1ncc(Br)cn1	none
O=C(c1cc2ccccc2o1)N1CCN(c2cccc(Cl)c2)CC1	none
CNS(=O)(=O)c1ccc(NC(=O)c2ccccn2)cc1	none
COc1ccc(N(C)S(=O)(=O)c2cccc(C(=O)N3CCN(S(=O)(=O)c4ccc(C)cc4)CC3)c2)cc1	KCNK9 inh -12 | KCNK3 confirm 92 | KCNK3 noninduced inactive
CCOC(=O)C1(CC/C(C)=N\NC(N)=O)CC(C)(C)OC1=O (stereo not given)	none
CC(C)Cn1c(SCc2nc3ccccc3c(=O)[nH]2)nc2ccccc2c1=O	KCNK9 inh -6.74, KCNK3 block -10.1 | KCNK3 confirm 102.0 | KCNK3 noninduced inactive
CCc1sc(C(=O)N2CCc3cc(OC)c(OC)cc3C2CC(=O)O)cc1C (stereo not given)	none (no result: KCNK9 inh, Kir21 block, hERG protect, KCNQ1 pot, KCNQ1 block)
CCCc1cc(C(=O)Nc2cc(OC)ccc2OC)cs1	KCNK3 block -10.4 | KCNK3 confirm 130.0 | KCNK3 noninduced 0.155
CC(C)Oc1ccc(C2CC(=O)N(c3cccc(/C=C/C(=O)O)c3)C2=O)cc1 (stereo not given)	none
O=C(Nc1ccc(Cl)cn1)c1ccc(Br)c(S(=O)(=O)N2CCCCC2)c1	KCNK9 inh -7.4 | KCNK3 confirm 102 | KCNK3 noninduced inactive
CCOc1ccc(CCNC(=O)c2ccc(CS(=O)Cc3ccc(Cl)cc3)o2)cc1 (stereo not given)	none
COCc1c(C(=O)NCCc2ccc(OC(F)F)cc2)oc2ccccc12	none (no result: KCNK9 inh, Kir21 block, hERG protect, KCNQ1 pot, KCNQ1 block)
O=C(NC1CC1)c1cccc(NC(=O)c2cn3ccccc3n2)c1	KCNK3 block -12 (no result: KCNK9 inh, Kir21 block, hERG protect, KCNQ1 pot, KCNQ1 block) | KCNK3 confirm 60 | KCNK3 noninduced inactive
CCO[C@@H]1OC(C(=O)N2CCCCCCC2)=C[C@H](c2ccc3c(c2)OCO3)[C@H]1CCCO	none
CN(c1ccc(Cl)cc1)c1cc(=O)n(C)c2ccccc12	Kir21 block -7.03, KCNK3 block -8.78 | KCNK3 confirm 97.7 | KCNK3 noninduced inactive
CC(C)N1CCN(CCCc2ccccc2)CC1CCO (stereo not given)	none
COc1ccc(C(=O)CC(=O)c2ccccc2)cc1	none
Cn1c(=O)c(NC2CCCCC2)c2c3c(cccc31)C(=O)c1ccccc1-2	none (no result: KCNK9 inh, Kir21 block, hERG protect, KCNQ1 pot, KCNQ1 block)
COc1ccc2[nH]c3c(N4CCC(O)(c5cccc(C(F)(F)F)c5)CC4)ncnc3c2c1	KCNK3 block -12 | KCNK3 confirm 122 | KCNK3 noninduced 0.15
CSc1ncc(C(=O)Nc2cc(C)ccc2C)c(C)n1	none
O=C(NCCn1cc(SCc2ccccc2)c2ccccc21)c1ccccc1F	KCNK3 block -15.5, KCNQ1 block 8 | KCNK3 confirm 124.3 | KCNK3 noninduced 0.146
COc1ccc(-n2c(Cc3ccccc3)nnc2SCC(=O)N2CCCc3ccccc32)cc1	KCNK3 block -12.5 | KCNK3 confirm 86.7 | KCNK3 noninduced inactive
COc1ccc(Br)cc1C(=O)Nc1ccccc1N1CCCC1	KCNK3 block -9.84 | KCNK3 confirm 111.0 | KCNK3 noninduced 0.147
S=C(NCCc1ccccc1)Nc1ccc(Cl)cc1	none
CCN(CC(=O)Nc1ccc2c(c1)OCCO2)C(=O)C(C)Oc1ccc(F)cc1 (stereo not given)	none (no result: KCNK9 inh, Kir21 block, hERG protect, KCNQ1 pot, KCNQ1 block)
COc1ccc2c(c1)c(CC(=O)NCc1cc([N+](=O)[O-])ccc1O)c(C)n2C(=O)c1ccc(Cl)cc1	KCNK3 block -13, KCNQ1 block 11 | KCNK3 confirm 135 | KCNK3 noninduced 0.11
Cc1onc(-c2c(F)cccc2Cl)c1C(=O)OCC(=O)NC(N)=O	none
Nc1cc(C(F)(F)F)ccc1NCCc1ccccn1	none
O=C(CN1CCCC1)Nc1cccc(Cl)c1Cl	none
CN(CCOc1ccc(Cl)cc1)CC(=O)Nc1ccc(OC(F)(F)F)cc1	KCNK3 block -9.1 | KCNK3 confirm 108 | KCNK3 noninduced 0.15
Clc1cccc(-c2nc(NCCCN3CCOCC3)c3ccccc3n2)c1	KCNK3 block -9.4 | KCNK3 confirm 91 | KCNK3 noninduced 0.15
CCCCC(=O)Oc1c(S(=O)(=O)c2ccc(C)cc2)c(C)nn1C(C)(C)C	KCNK3 block -9.9 | KCNK3 confirm 95 | KCNK3 noninduced inactive
Cc1ccccc1CSc1nc2ccccc2c(=O)n1C	none (no result: KCNK9 inh, Kir21 block, hERG protect, KCNQ1 pot, KCNQ1 block)
CCOC(=O)c1nc(Nc2ccccc2)c2ccccc2n1	none
N#Cc1nc(COc2ccccc2Cl)oc1N1CCCC1	none
Cc1cc(OCC(=O)NNC(=O)c2cccnc2)cc(C)c1Cl	none
COc1cccc(C(=O)COc2cccc(NC(=O)c3ccco3)c2)c1	KCNK9 inh -7.3, KCNK3 block -10 | KCNK3 confirm 120 | KCNK3 noninduced 0.14
O=C(N/N=C/c1cc(Cl)c(O)c(Cl)c1)c1cc2c(ccc3ccccc32)o1	KCNK3 block -11, KCNQ1 block 12 | KCNK3 confirm 101 | KCNK3 noninduced 0.15
Cc1ccc(-n2nnnc2/C=C\Nc2cc(C)on2)cc1	none

Screens: PubChem BioAssay, Johns Hopkins Ion Channel Center
